Legend:
S. aureus USA300 [1] = experiment: Membrane depolarization, DiBAC4; assay type: cell-based, Staphylococcus aureus; settings: S. aureus USA300, treated at 12.5 μM, DiBAC4(3) fluorescence; Triton X-100 (0.1%) positive control
[2] = test system: S. aureus USA300 biofilms; experiment: Disruption of 24 h established biofilms, XTT; assay type: cell-based, Staphylococcus aureus; settings: 24 h preformed S. aureus USA300 biofilms, 24 h treatment in TSB
In short: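 Exponential-phase TSB culture at 10^5 CFU/mL grew 24 h at 37°C to form biofilms. Plankton was removed with a PBS wash. Biofilms took 10× peptide diluted in fresh TSB for 24 h at 37°C, were washed, then got XTT in TSB for 2 h at 37°C. A450 was blanked on media plus XTT. Growth was expressed as % of untreated biofilm wells.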

[3] = test system: E. coli ATCC 25922 biofilms; experiment: Disruption of 24 h established biofilms, XTT; assay type: cell-based, Escherichia coli; settings: 24 h preformed E. coli ATCC 25922 biofilms
S. aureus USA300 [4] = experiment: Membrane permeation, propidium iodide; assay type: cell-based, Staphylococcus aureus; settings: S. aureus USA300, peptides at 3.12 μM, 10 mM PBS, 37°C, read for 2 h
In short: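 Cells were suspended in 10 mM PBS at final OD600 ~0.1 with propidium iodide and serially diluted 10× peptide. They were held at 37°C shaking at 100 rpm. Fluorescence (ex 584/em 620 nm) was read every 5 min for 2 h. Plots used averages of duplicate experiments.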

E. coli ML-35p = experiment: Outer and inner membrane permeabilization; assay type: cell-based, Escherichia coli; settings: peptides at 6.25 μM, absorbance for 40 min
In short: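 Cells came from a single colony grown overnight in TSB at 37°C and were washed three times in PBS. They were diluted to ~10^6 CFU/mL in PBS containing 0.3 mg/mL TSB. Peptide was 0 to 12.5 μM, with 30 μM nitrocefin or 2.5 mM ONPG per well. Absorbance at 490 and 420 nm was followed for 40 min at 37°C.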

S. aureus USA300 [5] = settings: ref [10]; cited from earlier work
E. coli = settings: ref [50], [10]; cited from earlier work

CCCCCCCCCC(=O)N[C@@H](Cc1c[nH]c2ccccc12)C(=O)N[C@H](CC(N)=O)C(=O)N[C@@H](CC(=O)O)C(=O)N[C@@H]1C(=O)NCC(=O)N[C@@H](CCCN)C(=O)N[C@@H](CC(=O)O)C(=O)N[C@H](C)C(=O)N[C@@H](CC(=O)O)C(=O)NCC(=O)N[C@H](CO)C(=O)N[C@@H]([C@H](C)CC(=O)O)C(=O)N[C@@H](CC(=O)c2ccccc2N)C(=O)O[C@@H]1C [daptomycin]
Membrane depolarization (S. aureus USA300 [1]): very weak
Concentration that essentially eliminated biofilms [2]: 6.25 µM

CO[C@H]1/C=C/O[C@@]2(C)Oc3c(C)c(O)c4c(O)c(cc(O)c4c3C2=O)NC(=O)/C(C)=C\C=C\[C@H](C)[C@H](O)[C@@H](C)[C@@H](O)[C@@H](C)[C@H](OC(C)=O)[C@@H]1C [rifamycin]
Antibiofilm effect [3]: ineffective

NC[C@H]1O[C@H](O[C@H]2[C@H](O)[C@@H](O[C@H]3O[C@H](CO)[C@@H](O)[C@H](N)[C@H]3O)[C@H](N)C[C@@H]2N)[C@H](N)C[C@@H]1O [tobramycin]
Membrane permeation (propidium iodide fluorescence) (S. aureus USA300 [4]): unable to damage bacterial membranes

CN[C@H](CC(C)C)C(=O)N[C@H]1C(=O)N[C@@H](CC(N)=O)C(=O)N[C@H]2C(=O)N[C@H]3C(=O)N[C@H](C(=O)N[C@H](C(=O)O)c4cc(O)cc(O)c4-c4cc3ccc4O)[C@H](O)c3ccc(c(Cl)c3)Oc3cc2cc(c3O[C@@H]2O[C@H](CO)[C@@H](O)[C@H](O)[C@H]2O[C@H]2C[C@](C)(N)[C@H](O)[C@H](C)O2)Oc2ccc(cc2Cl)[C@H]1O [vancomycin]
Outer membrane permeation (β-lactamase, nitrocefin) (E. coli ML-35p): unable to

GFKRlVQRlKDFlRKLV-amide [GF-17d3]
Activity against S. aureus USA300 (S. aureus USA300 [5]): not active
Activity against E. coli in the presence of chymotrypsin (E. coli): active

From article PMC6689428 (Biochimica et biophysica acta. Biomembranes, 2019)
